Data on 13 compounds can be found in ChEMBL document CHEMBL2429801, “3-Ylidenephthalides as a new class of transient receptor potential channel TRPA1 and TRPM8 modulators” (Bioorg Med Chem Lett, 2013).

A value given as a limit tells only on which side of the number the result lay.

The target in assay [1] is T1, Transient receptor potential cation channel subfamily A member 1 (Rattus norvegicus, UniProt Q6RI86). The assay can be described thus: Antagonist activity at rat recombinant TRPA1 overexpressed in HEK293 cells assessed as inhibition of allyl isothiocyanate-induced intracellular calcium influx preincubated for 5 mins followed by allyl isothiocyanate challenge by Fluo-4-AM dye-based spectrofluorimetric analysis. It is filed as cell-based. The method, boiled down: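 Test compounds were preincubated for 5 min in the cuvette with Fluo-4-loaded rat TRPA1-HEK293 cells in Tyrode's buffer, followed by 100 µM AITC challenge.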
T1 sequence (Q6RI86 whole entry): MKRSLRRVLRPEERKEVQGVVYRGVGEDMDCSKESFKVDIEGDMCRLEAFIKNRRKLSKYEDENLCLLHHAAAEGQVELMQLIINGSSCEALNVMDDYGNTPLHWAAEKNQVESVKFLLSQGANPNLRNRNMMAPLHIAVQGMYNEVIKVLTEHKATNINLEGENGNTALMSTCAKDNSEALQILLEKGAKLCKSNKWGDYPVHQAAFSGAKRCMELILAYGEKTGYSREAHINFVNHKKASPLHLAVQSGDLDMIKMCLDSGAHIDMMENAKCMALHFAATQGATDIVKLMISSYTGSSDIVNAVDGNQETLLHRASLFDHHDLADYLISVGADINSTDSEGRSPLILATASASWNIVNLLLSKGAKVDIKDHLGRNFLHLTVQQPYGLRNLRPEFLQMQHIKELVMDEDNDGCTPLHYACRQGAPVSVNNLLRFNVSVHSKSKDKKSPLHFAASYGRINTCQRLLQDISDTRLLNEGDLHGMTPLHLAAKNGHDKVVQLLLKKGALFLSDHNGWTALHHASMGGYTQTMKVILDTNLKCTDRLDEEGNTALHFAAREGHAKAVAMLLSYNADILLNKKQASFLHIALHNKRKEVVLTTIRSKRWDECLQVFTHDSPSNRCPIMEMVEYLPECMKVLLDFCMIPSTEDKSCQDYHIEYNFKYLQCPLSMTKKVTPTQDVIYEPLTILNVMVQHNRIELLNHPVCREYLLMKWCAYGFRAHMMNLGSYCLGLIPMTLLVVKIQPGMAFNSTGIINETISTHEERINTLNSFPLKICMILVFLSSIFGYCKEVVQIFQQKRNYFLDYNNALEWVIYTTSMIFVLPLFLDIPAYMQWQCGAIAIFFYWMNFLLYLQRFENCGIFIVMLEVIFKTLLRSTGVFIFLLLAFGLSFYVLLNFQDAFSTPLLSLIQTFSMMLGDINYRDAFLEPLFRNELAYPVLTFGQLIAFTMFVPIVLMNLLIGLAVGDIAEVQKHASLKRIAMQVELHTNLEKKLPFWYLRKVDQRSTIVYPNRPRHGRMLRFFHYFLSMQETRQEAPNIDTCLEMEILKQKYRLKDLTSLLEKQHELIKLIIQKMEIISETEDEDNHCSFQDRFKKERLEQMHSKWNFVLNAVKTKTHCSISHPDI
For orientation: Calcium flux is commonly read through the fluorescence of an indicator in the cells.

Assay [2] addresses Transient receptor potential cation channel subfamily A member 1 (Rattus norvegicus) (UniProt Q6RI86). The assay can be described thus: Agonist activity at rat recombinant TRPA1 overexpressed in HEK293 cells assessed as induction of intracellular calcium influx by Fluo-4-AM dye-based spectrofluorimetric analysis relative to allyl isothiocyanate. Format: cell-based.
In assay [3] the target is T1, Transient receptor potential cation channel subfamily A member 1. The assay can be described thus: Agonist activity at rat recombinant TRPA1 overexpressed in HEK293 cells assessed as induction of intracellular calcium influx by Fluo-4-AM dye-based spectrofluorimetric analysis. It is filed as cell-based.
Assay [4] deals with Transient receptor potential cation channel subfamily M member 8 (Rattus norvegicus) (UniProt Q8R455). Description: Agonist activity at rat recombinant TRPM8 overexpressed in HEK293 cells assessed as induction of intracellular calcium influx by Fluo-4-AM dye-based spectrofluorimetric analysis relative to ionomycin. It is filed as cell-based. More on the design: concentration or dose not given beside the values.
Sequence of Transient receptor potential cation channel subfamily M member 8 (Rattus norvegicus) (Q8R455 whole entry, looked up): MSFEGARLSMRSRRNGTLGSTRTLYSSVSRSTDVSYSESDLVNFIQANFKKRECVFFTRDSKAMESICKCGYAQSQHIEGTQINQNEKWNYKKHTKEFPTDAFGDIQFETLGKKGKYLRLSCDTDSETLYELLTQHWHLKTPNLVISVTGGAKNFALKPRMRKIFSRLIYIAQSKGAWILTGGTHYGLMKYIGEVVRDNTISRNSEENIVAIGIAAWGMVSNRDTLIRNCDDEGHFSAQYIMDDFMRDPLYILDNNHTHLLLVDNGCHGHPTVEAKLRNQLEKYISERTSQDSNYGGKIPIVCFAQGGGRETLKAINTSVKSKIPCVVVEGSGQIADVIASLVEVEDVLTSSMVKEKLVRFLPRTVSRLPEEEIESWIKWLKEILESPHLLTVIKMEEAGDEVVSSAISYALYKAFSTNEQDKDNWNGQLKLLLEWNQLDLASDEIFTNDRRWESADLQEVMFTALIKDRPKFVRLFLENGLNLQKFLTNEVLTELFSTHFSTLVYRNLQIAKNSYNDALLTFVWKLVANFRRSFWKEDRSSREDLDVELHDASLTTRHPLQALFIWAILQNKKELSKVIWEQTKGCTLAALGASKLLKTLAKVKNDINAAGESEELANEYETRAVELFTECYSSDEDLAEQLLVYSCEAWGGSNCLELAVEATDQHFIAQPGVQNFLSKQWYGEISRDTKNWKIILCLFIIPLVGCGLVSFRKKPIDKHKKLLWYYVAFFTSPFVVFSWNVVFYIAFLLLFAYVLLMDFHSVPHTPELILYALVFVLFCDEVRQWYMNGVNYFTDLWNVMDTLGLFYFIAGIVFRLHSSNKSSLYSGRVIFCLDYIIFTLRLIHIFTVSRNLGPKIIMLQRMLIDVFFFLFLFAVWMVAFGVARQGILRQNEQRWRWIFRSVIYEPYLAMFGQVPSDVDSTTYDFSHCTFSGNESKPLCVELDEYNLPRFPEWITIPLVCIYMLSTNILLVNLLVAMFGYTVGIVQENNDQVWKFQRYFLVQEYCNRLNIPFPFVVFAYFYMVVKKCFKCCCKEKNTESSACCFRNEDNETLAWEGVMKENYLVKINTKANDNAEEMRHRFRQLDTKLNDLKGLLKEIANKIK

In assay [5] the target is T2, Transient receptor potential cation channel subfamily M member 8 (Rattus norvegicus, UniProt Q8R455). The assay can be described thus: Antagonist activity at rat recombinant TRPM8 overexpressed in HEK293 cells assessed as inhibition of icilin-induced intracellular calcium influx preincubated for 5 mins followed by icilin challenge by Fluo-4-AM dye-based spectrofluorimetric analysis. Format: cell-based.
T2 sequence (Q8R455 whole entry): as the sequence (Q8R455 whole entry, looked up) above

Assay [6] has as its target T2, Transient receptor potential cation channel subfamily M member 8. Description: Antagonist activity at rat recombinant TRPM8 overexpressed in HEK293 cells assessed as inhibition of menthol-induced intracellular calcium influx preincubated for 5 mins followed by menthol challenge by Fluo-4-AM dye-based spectrofluorimetric analysis. It is filed as cell-based.
In assay [7] the target is T3, Transient receptor potential cation channel subfamily A member 1 (Homo sapiens, UniProt O75762). The assay can be described thus: Agonist activity at TRPA1 (unknown origin).
T3 sequence (O75762 whole entry): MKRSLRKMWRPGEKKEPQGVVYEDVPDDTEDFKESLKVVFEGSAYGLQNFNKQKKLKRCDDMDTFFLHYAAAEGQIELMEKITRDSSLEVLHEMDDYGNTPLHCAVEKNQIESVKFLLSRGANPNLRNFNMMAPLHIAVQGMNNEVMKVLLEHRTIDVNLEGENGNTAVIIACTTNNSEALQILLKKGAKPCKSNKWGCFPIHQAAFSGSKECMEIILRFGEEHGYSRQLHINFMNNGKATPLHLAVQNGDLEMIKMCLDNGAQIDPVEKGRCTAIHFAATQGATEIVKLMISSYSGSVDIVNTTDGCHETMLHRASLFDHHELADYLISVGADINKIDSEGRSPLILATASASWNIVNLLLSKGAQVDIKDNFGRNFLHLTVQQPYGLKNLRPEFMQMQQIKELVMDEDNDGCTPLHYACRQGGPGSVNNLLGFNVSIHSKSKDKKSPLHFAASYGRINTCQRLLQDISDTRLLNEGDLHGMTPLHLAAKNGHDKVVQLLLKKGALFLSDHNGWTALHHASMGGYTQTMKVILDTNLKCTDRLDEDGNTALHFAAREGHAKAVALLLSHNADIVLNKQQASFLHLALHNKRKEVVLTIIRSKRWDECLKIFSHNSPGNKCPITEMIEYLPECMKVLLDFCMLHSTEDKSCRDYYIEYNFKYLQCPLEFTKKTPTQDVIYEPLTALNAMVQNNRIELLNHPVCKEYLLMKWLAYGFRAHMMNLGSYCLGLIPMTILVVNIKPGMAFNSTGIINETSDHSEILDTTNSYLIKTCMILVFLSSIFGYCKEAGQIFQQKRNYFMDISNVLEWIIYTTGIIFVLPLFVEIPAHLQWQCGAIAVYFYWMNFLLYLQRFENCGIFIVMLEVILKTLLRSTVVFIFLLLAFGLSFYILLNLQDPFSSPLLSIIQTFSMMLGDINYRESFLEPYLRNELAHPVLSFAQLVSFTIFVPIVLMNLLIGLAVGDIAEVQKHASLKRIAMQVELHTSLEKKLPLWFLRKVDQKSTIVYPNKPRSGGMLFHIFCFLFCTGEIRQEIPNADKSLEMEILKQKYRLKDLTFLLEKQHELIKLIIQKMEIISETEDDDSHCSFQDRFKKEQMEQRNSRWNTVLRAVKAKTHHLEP
The target of assay [8] is T2, Transient receptor potential cation channel subfamily M member 8. Description: Agonist activity at rat recombinant TRPM8 overexpressed in HEK293 cells assessed as induction of intracellular calcium influx by Fluo-4-AM dye-based spectrofluorimetric analysis. It is filed as cell-based.
For assay [9], the target named is T3, Transient receptor potential cation channel subfamily A member 1. Description: Antagonist activity at TRPA1 (unknown origin) assessed as inhibition of mustard oil-activated […]. The method, boiled down:
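Rat TRPA1 stably expressed in HEK293 cells grown in EMEM with 10% FBS. Cells were loaded with Fluo-4-AM (4 µM) for 1 h at room temperature, then suspended in Tyrode's buffer pH 7.4. Compound was added 5 min before 100 µM allyl isothiocyanate. Ca2+ fluorescence (ex 488/em 516 nm) was read at 25 °C, with the agonist-alone response set as 100%.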

Sequence of Transient receptor potential cation channel subfamily A member 1 (Rattus norvegicus) (Q6RI86 whole entry): as the sequence (Q6RI86 whole entry) above

On to `O=C1O/C(=C\c2ccccc2)c2ccccc21`, for which the figures for the IC50 in assay [1], in assay [5] and in assay [6] were 2900 nM, 8.3 µM and 10.2 µM, respectively. The Efficacy in assay [2] is 93.6%; in assay [4], under 10%. In assay [3], the EC50 (usually the concentration needed to bring the measured effect to its halfway point) came to 3 µM.
On to `C=C1OC(=O)c2cc(F)ccc21`, for which the 50% inhibitory concentration (IC50) – broadly, the concentration that gives 50% inhibition – in assay [1] is over 100000 nM; in [5], over 200 µM; in [6] it was over 200 µM. Also, the Efficacy in [2] was 10.2%; in [4], under 10%. Also, the EC50 in assay [3] worked out at 32.2 µM.
Take `C=C1OC(=O)c2c(C)cc(C)cc21`: the values for the IC50 in assay [1], in assay [5] and in assay [6] were 34000 nM, 90.1 µM and 128 µM, respectively. For the same compound, the Efficacy in assay [2] was 85.1%; in assay [4], under 10%. The EC50 in [3] turned out to be 17.2 µM.
Regarding `CCC/C=C1\OC(=O)C2=C1CCC=C2` [LIGUSTILIDE], in [7], the EC50 was 44 µM.
Consider `COc1ccc(/C=C2\OC(=O)c3ccccc32)cc1`, for which the IC50 came to 2200 nM in assay [1], 3.4 µM in assay [5] and 11.3 µM in assay [6]. The figures for the Efficacy in assay [2] and in assay [4] were 65.1% and 12.9%, respectively. Besides, the figures for the EC50 in assay [3] and in assay [8] were 1.3 µM and 1800 nM, respectively.
Regarding `O=C1O/C(=C\c2ccc(Cl)cc2)c2ccccc21`, the values for the IC50 in assay [1], in assay [5] and in [6] were 1500 nM, 14.9 µM and 48.1 µM, respectively. Besides, the Efficacy in [2] was 112%; in [4], under 10%. Besides, the EC50 in [3] stood at 2 µM.
`CCC/C=C1\OC(=O)c2ccccc21`: the Efficacy in assay [2] and in assay [4] was under 10% each time.
As for `C/C=C1\OC(=O)c2ccc(OC)cc21`, the results for the 50% inhibitory concentration (IC50) in assay [1], in [5] and in assay [6] were over 100000 nM, 161 µM and over 200 µM, respectively. The Efficacy in [2] was 24.6%; in assay [4], under 10%. In assay [3], the concentration for a half-maximal effect (EC50) was found to be 21.7 µM.
As for `CC/C=C1\OC(=O)c2c(C)cc(C)cc21`, the IC50 in assay [1] came to 36300 nM; in assay [5], 7.7 µM; in assay [6] it was 12.1 µM. For the same compound, the results for the Efficacy in assay [2] and in assay [4] were 43.7% and under 10%, respectively. The EC50 in assay [3] amounted to 15.8 µM.
As to `CCC/C=C1\OC(=O)c2ccccc21` (mixture of isomers) [Z-butylidenephthalide], in assay [9], the half-maximal inhibitory concentration (IC50) stood at 23 µM.
For `Cc1cc(C)c2c(c1)/C(=C/c1ccccc1)OC2=O`, the values for the 50% inhibitory concentration (IC50) in [1], in assay [5] and in assay [6] were 800 nM, 1 µM and 1.9 µM, respectively. Besides, the results for the Efficacy in [2] and in assay [4] were 117% and under 10%, respectively. In [3], the EC50 turned out to be 1.1 µM.
For the compound `Cc1ccc(/C=C2\OC(=O)c3ccccc32)cc1`, the figures for the IC50 in [1], in [5] and in assay [6] were 2400 nM, 7.2 µM and 25.1 µM, respectively. For the same compound, the Efficacy in [2] was 126%; in assay [4], under 10%. The concentration for a half-maximal effect (EC50) in assay [3] was 4.3 µM.
Consider `CCC/C=C1\OC(=O)c2ccccc21` [Z-butylidenephthalide], for which the values for the 50% inhibitory concentration (IC50) in assay [1], in assay [5] and in assay [6] were 44500 nM, 141 µM and 153 µM, respectively.
